pIC50: −log10 of the molar value.
What was measured:
Prolyl endopeptidase FAP [1] = target: T1, Prolyl endopeptidase FAP (Homo sapiens, UniProt Q12884); assay: (§1) Prodrug activation assessed as recombinant human FAP-alpha mediated (S)-((3S,5R,8R,9S,10S,11S,13R,14S,17R)-11,14-dihydroxy-10,13-dimethyl-12-oxo-17-(2-oxo-2H-pyran-5-yl)hexadecahydro-1H-cyclopenta[a]phenanthren-3-yl) 2-amino-3-(1H-indol-3-yl)propanoate formation by measuring intrinsic clearance at 40 umol/L after 6 hrs by UPLC-MS/MS analysis; conditions: 40 µM
T1 sequence (Q12884 whole entry): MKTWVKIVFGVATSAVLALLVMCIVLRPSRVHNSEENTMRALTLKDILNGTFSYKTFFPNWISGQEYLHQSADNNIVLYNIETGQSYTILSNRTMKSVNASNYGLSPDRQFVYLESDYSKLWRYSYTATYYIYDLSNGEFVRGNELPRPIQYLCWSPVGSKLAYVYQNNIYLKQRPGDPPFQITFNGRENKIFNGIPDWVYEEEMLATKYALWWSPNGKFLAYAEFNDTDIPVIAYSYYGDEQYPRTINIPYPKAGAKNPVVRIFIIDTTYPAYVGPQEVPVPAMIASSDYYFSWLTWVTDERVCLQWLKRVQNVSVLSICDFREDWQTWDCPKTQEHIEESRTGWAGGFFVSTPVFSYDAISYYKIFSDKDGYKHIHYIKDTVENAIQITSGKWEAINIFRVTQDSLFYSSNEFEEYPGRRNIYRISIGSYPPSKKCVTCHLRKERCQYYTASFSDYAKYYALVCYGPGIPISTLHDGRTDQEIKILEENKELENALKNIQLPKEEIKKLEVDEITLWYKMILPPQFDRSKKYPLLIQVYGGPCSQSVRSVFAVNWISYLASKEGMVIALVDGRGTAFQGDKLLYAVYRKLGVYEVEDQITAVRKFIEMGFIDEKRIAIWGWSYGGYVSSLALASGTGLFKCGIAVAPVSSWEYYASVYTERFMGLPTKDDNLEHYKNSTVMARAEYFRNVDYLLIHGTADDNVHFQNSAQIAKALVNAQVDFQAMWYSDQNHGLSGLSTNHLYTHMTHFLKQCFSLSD

Mus musculus [2] = assay: Cardiotoxicity in BALB/C nude mouse xenografted with human MDA-MB-231 cells assessed as cytoplasmic vacuolization at 12 umol/kg, iv administered starting on day 5 measured after day 22 by hematoxylin-eosin staining-based assay; type: toxicity, organism-based; conditions: in vivo
Outline: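 Tissues from dosed xenograft mice fixed for 24 h and paraffin-embedded. Sections of 5 μm, H&E stained; heart, liver, spleen, lung, kidney and femur examined by a pathologist blind to treatment.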

[3] = Acute toxicity in iv dosed Kunming mouse measured less than 4 hrs post dose; type: organism-based; conditions: in vivo
Outline: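 Kunming mice (22.0−28.0 g), half male and half female, 10 groups of n = 10. Single iv dose on day 1 across five levels per compound (prodrug 29.98–50.00 μmol/kg; arenobufagin 4.50–8.00 μmol/kg). Watched continuously for 8 h for abnormal behaviour and deaths, then intermittently for 2 weeks, and sacrificed day 14. LD50 by Bliss method.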

MDA-MB-231 [4] = assay: Antitumor activity against human MDA-MB-231 cells xenografted in BALB/C nude mouse at 4 umol/kg, iv administered starting on day 5 measured after day 22 by Ki67 staining-based assay relative to control; type: functional
Outline: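 Female BALB/C nude mice, MDA-MB-231 cells (1 × 10^7) injected subcutaneously in Matrigel–PBS 1:1. Daily iv dosing in 5% HS15 vehicle from day 5. Tumours fixed and paraffin-embedded, 5 μm sections, anti-Ki67 IHC, read blind by a pathologist. Proliferative index by image analysis, n = 6. Compared with 5% HS15 control by one-way ANOVA and Tukey's test.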

[5] = In vivo prodrug activation in tumor of BALB/C nude mouse xenografted with human MDA-MB-231 cells assessed as FAP-alpha mediated (S)-((3S,5R,8R,9S,10S,11S,13R,14S,17R)-11,14-dihydroxy-10,13-dimethyl-12-oxo-17-(2-oxo-2H-pyran-5-yl)hexadecahydro-1H-cyclopenta[a]phenanthren-3-yl) 2-amino-3-(1H-indol-3-yl)propanoate formation at 40 umol/L by LC-MS/MS analysis; parameters: species or system Neoplasm
Outline: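 Tumour and heart tissue weighed and homogenized on ice in PBS, pH 7.4, then incubated with prodrug at 40 μmol/L. Bufalin at 2 μmol/L added as internal standard; reaction stopped with acetonitrile and spun at 18 000g for 30 min. Active form quantified by LC-MS/MS against a standard curve of 0.625–40 μmol/L; mean ± SEM of three samples.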

Mus musculus [6] = assay: Toxicity in BALB/C nude mouse xenografted with human MDA-MB-231 cells assessed as abnormal food intake at 12 umol/kg, iv administered starting on day 5 measured after day 22; type: organism-based; conditions: in vivo
Mus musculus [7] = assay: Cardiotoxicity in BALB/C nude mouse xenografted with human MDA-MB-231 cells assessed as change in left ventricular internal diastole dimension at 12 umol/kg, iv administered starting on day 5 measured after day 22 by echocardiography; type: toxicity, organism-based; conditions: in vivo
Outline: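 Same MDA-MB-231 xenograft mice, given daily iv doses in 5% HS15 from day 5. After 22 days of dosing, transthoracic echocardiography with a 21 MHz transducer under 1.5% isoflurane, supine. M-mode images taken from the parasternal short-axis view at the papillary muscle; IVSd, IVSs, LVIDd and LVIDs derived, n = 6.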

Prolyl endopeptidase FAP [8] = target: T1, Prolyl endopeptidase FAP; assay: as §1, with “formation” for “formation by measuring intrinsic clearance”, “hrs in presence of FAP-alpha inhibitor talabostat” for “hrs”; conditions: 40 µM
Outline: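 Prodrug at 40 μmol/L incubated with rhFAPα at 0.45 μg/mL in 0.2 mL buffer at 37 °C for 6 h, with bufalin at 2 μmol/L as internal standard. Stopped with acetonitrile and spun at 18 000g for 15 min. Released active form measured by UPLC-MS/MS via peak-area ratio against a standard curve of 0.625–40 μmol/L.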

[9] = Cytotoxicity in BMSC (unknown origin) assessed as cell viability at 1000 nmol/L after 72 hrs by MTT assay; type: cell-based; conditions: unidentified, 1 µM
Mus musculus [10] = assay: Toxicity in BALB/C nude mouse xenografted with human MDA-MB-231 cells assessed as abnormal behavioral at 12 umol/kg, iv administered starting on day 5 measured after day 22; type: organism-based; conditions: in vivo
MDA-MB-231 [11] = assay: Antiproliferative activity against human MDA-MB-231 cells transfected with pCMV6 incubated for 48 hrs by MTT assay; type: functional, cell-based; conditions: MDA-MB-231, 48 h
Outline: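 Cells grown in DMEM with 10% FBS and 1% penicillin-streptomycin at 37 °C, 5% CO2; 10% heat-inactivated FBS used during cytotoxicity testing to exclude serum FAP activity. Viability read by MTT; IC50 as mean ± SEM of at least three independent experiments. Transfected lines were made from MDA-MB-231 with human FAPα plasmid or empty pCMV6-Entry vector and checked by Western blot at 48 h.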

MDA-MB-231 [12] = assay: Antitumor activity against human MDA-MB-231 cells xenografted in BALB/C nude mouse assessed as tumor weight at 12 umol/kg, iv administered starting on day 5 measured after day 22 (reference value: 0.67 +/- 0.14 g); type: functional
Outline: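 Female BALB/C mice inoculated subcutaneously in the back with 1 × 10^7 MDA-MB-231 cells in Matrigel–PBS (1:1). From day 5, daily iv dosing in 5% Solutol-HS15 vehicle, with a vehicle control group. Tumours measured by caliper every 2 days (v = 0.5 × a × b²); tumour weight as mean ± SEM, n = 6, one-way ANOVA with Tukey's test.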

C[C@]12CC[C@H](OC(=O)[C@H](Cc3c[nH]c4ccccc34)NC(=O)[C@@H]3CCCN3C(=O)CNC(=O)OCc3ccccc3)C[C@H]1CC[C@@H]1[C@@H]2[C@H](O)C(=O)[C@]2(C)[C@@H](c3ccc(=O)oc3)CC[C@]12O
CL (Prolyl endopeptidase FAP [1]): 65890 µL/min/mg | Activity (Mus musculus [2]): Non-Toxic | LD50 at 4 h [3]: 44 µmol/kg | Activity (MDA-MB-231 [4]): 45 - 50% | Drug metabolism [5]: 19.82 µmol/L | Activity (Mus musculus [6]): Non-Toxic | Activity (Mus musculus [7]): Non-Toxic | Drug metabolism (Prolyl endopeptidase FAP [8]): Metabolite_Notdetected | Activity [9]: Non-Toxic | Activity (Mus musculus [10]): Non-Toxic | pIC50 (MDA-MB-231 [11]): 7.62 | Activity (MDA-MB-231 [12]): 0.43 g
